# Measured values: ChEMBL document CHEMBL1123956, “Nitrosoureido nucleosides as potential inhibitors of nucleotide biosynthesis” (J Med Chem, 1988)
# “And” between values parts separate entries of the source, which are not always exact repeats. Equal values may be shown once.
# Columns and labels:
# [1] = tested on: HEp-2; assay: Inhibition of colony formation of H.Ep-2 cells; format: functional, cell-based; details: Homo sapiens, read-out: I50
# Summary of the method: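 H.Ep.-2 cells exposed to drug over a 12-day period. Colony formation was scored against untreated controls, and I50 was taken as the concentration giving 50% inhibition.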
# [2] = tested on: L1210; assay: Inhibition of proliferation of L1210 cells; format: functional, cell-based; details: Mus musculus, read-out: I50
# Summary of the method: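 L1210 cells in suspension culture with drug for 48 h. I50 was the concentration giving 50% inhibition of proliferation relative to controls.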
# [3] = (§1) Half life was measured at pH 7; format: ADME
# Summary of the method: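 Stability in pH 7 buffer, followed by HPLC; reported as half-life. The method is taken from an earlier paper.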
# [4] = tested on: Mus musculus; assay: Percent increase in life span of p388 leukemia induced mice was determined at a dose of 100 mg/kg upon ip administration on days 1-5; format: functional; details: route intraperitoneal
# Summary of the method: (§2)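 Mice implanted with 10⁶ P388 leukemia cells were dosed intraperitoneally once daily on days 1-5 after implant. Activity is expressed as % increase in life span, and 30-day survivors were recorded.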
# [5] = tested on: Mus musculus; assay: Percent increase in life span of p388 leukemia induced mice was determined at a dose of 200 mg/kg upon ip administration on days 1-5; format: functional; details: route intraperitoneal; summary of the method: as §2
# [6] = tested on: L1210; assay: percent synthesis of RNA in L1210 cells when incubated with compound for 30 min using […] as radioligand; format: functional, Mus musculus
# Summary of the method: (§3)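 RNA synthesis in L1210 suspension cultures preincubated with agent for 30 min or 18 h. [5-3H]Urd was then added, and incorporation into RNA was sampled hourly over 4 h. Values are 4-h incorporation as % of untreated control.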
# [7] = tested on: L1210; assay: percent synthesis of DNA in L1210 cells when incubated with the compound for 18 h using […] as radioligand; format: functional, Mus musculus
# Summary of the method: (§4)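 DNA synthesis in L1210 suspension cultures preincubated with agent for 30 min or 18 h. [3H]dThd was then added to the medium, and incorporation into DNA was sampled at 1-h intervals over 4 h. Values are for the 4-h labelling period, as % of untreated control.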
# [8] = tested on: Mus musculus; assay: Percent increase in life span of p388 leukemia induced mice was determined at a dose of 25 mg/kg upon ip administration on days 1-5; format: functional; details: route intraperitoneal; summary of the method: as §2
# [9] = tested on: L1210; assay: Number of cells present measured with the Coulter counter(concuM); format: functional, Mus musculus
# Summary of the method: (§5)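 L1210 suspension cultures with agent for 30 min or 18 h, then a further 4 h with radiolabelled precursor. Cells were counted by Coulter counter and expressed as R, the count relative to the initial cell number (R = 1.0). R < 1.0 means a fall below the starting number; R > 1.0 means proliferation.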
# [10] = tested on: L1210; assay: percent synthesis of RNA in L1210 cells when incubated with compound for 18 h using […] as radioligand (conc umol); format: functional, Mus musculus; summary of the method: as §3
# [11] = tested on: L1210; assay: Size distribution of cells; format: functional, Mus musculus
# Summary of the method: (§6)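 L1210 suspension cultures with agent for 30 min or 18 h, then a 4-h labelling period. Size distribution was measured on a Model ZH Coulter Counter. The value is the instrument setting at the peak of cell size; higher settings mean larger cells.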
# [12] = tested on: L1210; assay: percent synthesis of protein in L1210 cells when incubated with the compound for 18 hr using [3H]-L-Leu as radioligand; format: functional, Mus musculus
# Summary of the method: (§7)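 Protein synthesis in L1210 suspension cultures preincubated with agent for 30 min or 18 h. [4,5-3H]-L-leucine was then added, and incorporation into protein was sampled hourly over 4 h. Values are 4-h incorporation as % of untreated control.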
# [13] = tested on: L1210; assay: Size distribution of cells (concuM); format: functional, Mus musculus; summary of the method: as §6
# [14] = tested on: L1210; assay: Number of cells present measured with the Coulter counter; format: functional, Mus musculus; summary of the method: as §5
# [15] = tested on: L1210; assay: percent synthesis of RNA in L1210 cells when incubated with compound for 18 h using […] as radioligand; format: functional, Mus musculus; summary of the method: as §3
# [16] = tested on: L1210; assay: percent synthesis of protein in L1210 cells when incubated with the compound for 18 hr uusing [3H]-L-Leu as radioligand; format: functional, Mus musculus; summary of the method: as §7
# [17] = tested on: L1210; assay: percent synthesis of DNA in L1210 cells when incubated with the compound for 30 min using […] as radioligand; format: functional, Mus musculus; summary of the method: as §4
# [18] = tested on: L1210; assay: percent synthesis of protein in L1210 cells when incubated with the compound for 30 min using [3H]L-Leu as radioligand; format: functional, Mus musculus; summary of the method: as §7
# [19] = as §1; format: ADME; remark: listed apart in the source
# Summary of the method: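 Stability in pH 7 buffer, with decomposition followed by HPLC and the half-life taken from it.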
# [20] = tested on: L1210; assay: percent synthesis of RNA in L1210 cells when incubated with compound for 18 hr using […] as radioligand at 25 uM conc.; format: functional, Mus musculus; summary of the method: as §3
# [21] = tested on: L1210; assay: percent synthesis of protein in L1210 cells when incubated with the compound for 18 hr using [3H]-L-Leu as radioligand at 25 uM conc.; format: functional, Mus musculus; summary of the method: as §7
# [22] = tested on: L1210; assay: percent synthesis of RNA in L1210 cells when incubated with compound for 30 min using […] as radioligand at 10 uM conc.; format: functional, Mus musculus; summary of the method: as §3
# [23] = tested on: L1210; assay: percent synthesis of RNA in L1210 cells when incubated with compound for 30 min using [3H]dThd as radioligand at 25 uM conc.; format: functional, Mus musculus; details: in the assay text read “[5-3H]Urd” for “[3H]dThd”; summary of the method: as §3
# [24] = tested on: L1210; assay: percent synthesis of RNA in L1210 cells when incubated with compound for 18 hr using […] as radioligand at 50 uM conc.; format: functional, Mus musculus; summary of the method: as §3
# [25] = tested on: L1210; assay: Number of cells present measured with the Coulter counter at 50 uM conc.; format: functional, Mus musculus; summary of the method: as §5
# [26] = tested on: L1210; assay: percent synthesis of protein in L1210 cells when incubated with the compound for 30 min using [3H]L-Leu as radioligand at 25 uM conc.; format: functional, Mus musculus; summary of the method: as §7
# [27] = tested on: L1210; assay: percent synthesis of DNA in L1210 cells when incubated with the compound for 18 h using […] as radioligand at 50 uM conc.; format: functional, Mus musculus; summary of the method: as §4
# [28] = tested on: L1210; assay: Size distribution of cells at 25 uM conc.; format: functional, Mus musculus; summary of the method: as §6
# [29] = tested on: L1210; assay: percent synthesis of DNA in L1210 cells when incubated with the compound for 18 h using [3H]dUrd as radioligand at 10 uM conc.; format: functional, Mus musculus; details: in the assay text read “[3H]dThd” for “[3H]dUrd”; summary of the method: as §4
# [30] = tested on: L1210; assay: percent synthesis of protein in L1210 cells when incubated with the compound for 18 hr using [3H]-L-Leu as radioligand at 50 uM conc.; format: functional, Mus musculus; summary of the method: as §7
# [31] = tested on: L1210; assay: Number of cells present measured with the Coulter counter at 25 uM conc.; format: functional, Mus musculus; summary of the method: as §5
# [32] = tested on: L1210; assay: percent synthesis of RNA in L1210 cells when incubated with compound for 30 min using [3H]dThd as radioligand at 50 uM conc.; format: functional, Mus musculus; details: in the assay text read “[5-3H]Urd” for “[3H]dThd”; summary of the method: as §3
# [33] = tested on: L1210; assay: percent synthesis of protein in L1210 cells when incubated with the compound for 30 min using [3H]L-Leu as radioligand at 50 uM conc.; format: functional, Mus musculus; summary of the method: as §7
# [34] = tested on: L1210; assay: Size distribution of cells at 10 uM conc.; format: functional, Mus musculus; summary of the method: as §6
# [35] = tested on: L1210; assay: Number of cells present measured with the Coulter counter at 10 uM conc.; format: functional, Mus musculus; summary of the method: as §5
# [36] = tested on: L1210; assay: percent synthesis of RNA in L1210 cells when incubated with compound for 18 h using […] as radioligand at 10 uM conc.; format: functional, Mus musculus; summary of the method: as §3
# [37] = tested on: L1210; assay: percent synthesis of DNA in L1210 cells when incubated with the compound for 30 min using […] as radioligand at 25 uM conc.; format: functional, Mus musculus; summary of the method: as §4
# [38] = tested on: L1210; assay: percent synthesis of protein in L1210 cells when incubated with the compound for 18 hr using [3H]-L-Leu as radioligand at 10 uM conc.; format: functional, Mus musculus; summary of the method: as §7
# [39] = tested on: L1210; assay: percent synthesis of protein in L1210 cells when incubated with the compound for 30 min using [3H]L-Leu as radioligand at 10 uM conc.; format: functional, Mus musculus; summary of the method: as §7
# [40] = tested on: L1210; assay: percent synthesis of DNA in L1210 cells when incubated with the compound for 30 min using […] as radioligand at 10 uM conc.; format: functional, Mus musculus; summary of the method: as §4
# [41] = tested on: L1210; assay: percent synthesis of DNA in L1210 cells when incubated with the compound for 18 hr using […] as radioligand at 25 uM conc.; format: functional, Mus musculus; summary of the method: as §4
# [42] = tested on: L1210; assay: percent synthesis of DNA in L1210 cells when incubated with the compound for 30 min using […] as radioligand at 50 uM conc.; format: functional, Mus musculus; summary of the method: as §4
# [43] = tested on: L1210; assay: Size distribution of cells at 50 uM conc.; format: functional, Mus musculus; summary of the method: as §6
compound,measurement,setting,value
CN(N=O)C(=O)Nc1ccc(NC(=O)C2OC(n3ccc(=O)[nH]c3=O)C(O)C2O)cc1 (stereo not drawn),IC50,[1],33 µM
same,IC50,[2],> 90 µM
same,half-life,[3],2 h
same,ILS at 100 mg/kg,[4],56%
Cc1cn(C2CC(O)C(C(=O)NCCN(N=O)C(=O)Nc3ccccc3)O2)c(=O)[nH]c1=O (stereo not drawn),IC50,[1],90 µM
same,IC50,[2],> 90 µM
same,half-life,[3],0.7 h
same,ILS at 200 mg/kg,[5],14%
O=NN(CCCl)C(=O)NCC1OC(n2ccc(=O)[nH]c2=O)CC1O (stereo not drawn),IC50,[1],14 µM
same,IC50,[2],12 µM
same,Control,[6],87% and 79% and 80%
same,Control,[7],189% and 192% and 152%
same,half-life,[3],4 h
same,ILS at 25 mg/kg,[8],191%
same,Cell no,[9],0.54
same,Control,[10],455%
same,Cell size,[11],60 and 82.5 and 75
same,Control,[12],474% and 254%
same,Cell size,[13],67.5 and 65 and 82.5
same,Cell no,[14],1.06 and 1.08 and 1.09 and 0.77 and 0.99
same,Control,[15],554% and 276%
same,Control,[16],658%
same,Control,[17],98% and 103% and 100%
same,Control,[18],96% and 92% and 95%
O=NN(C(=O)NC1CCCCC1)C1CCCCC1,T1/2,[19],0.875 h
Cc1cn(C2CC(O)C(CNC(=O)N(CCCl)N=O)O2)c(=O)[nH]c1=O (stereo not drawn),IC50,[1],10 µM
same,IC50,[2],5 µM
same,Control,[20],374%
same,Control,[21],455%
same,Control,[22],85%
same,Control,[23],88%
same,Control,[24],539%
same,Cell no,[25],1.06 and 0.64
same,Control,[26],99%
same,half-life,[3],6 h
same,Control,[27],147%
same,Cell size,[28],57.5 and 80
same,ILS at 25 mg/kg,[8],135%
same,Control,[29],145%
same,Control,[30],597%
same,Cell no,[31],1.08 and 0.92
same,Control,[32],87%
same,Control,[33],111%
same,Cell size,[34],60 and 80
same,Cell no,[35],1.08 and 1.21
same,Control,[36],217%
same,Control,[37],98%
same,Control,[38],257%
same,Control,[39],83%
same,Control,[40],108%
same,Control,[41],171%
same,Control,[42],85%
same,Cell size,[43],55 and 85
